In ChEMBL document CHEMBL4342410, “Design and Discovery of N-(3-(2-(2-Hydroxyethoxy)-6-morpholinopyridin-4-yl)-4-methylphenyl)-2-(trifluoromethyl)isonicotinamide, a Selective, Efficacious, and Well-Tolerated RAF Inhibitor Targeting RAS Mutant Cancers: The Path to the Clinic” (J Med Chem, 2020):
≈ marks a conversion by molar mass, not a printed value. Calls of active or inactive are those of the source. No cut-off for these calls is given here.

Tests used:
[1] = Apparent permeability across apical to basolateral side in human Caco2 cells at pH 7.4 by LC/MS/MS analysis; assay type: ADME, cell-based; details: Caco-2, pH 7.4
[2] = Intrinsic clearance in human liver microsomes; assay type: ADME, Microsome; details: read-out: CLH
[3] = Solubility of compound in pH 6.8 Cl-free PBS buffer by shake-flask assay; assay type: physicochemical
Outline: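 Shake-flask solubility measured in chloride-free PBS at pH 6.8.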

Calu-6 = assay: Antiproliferative activity against human Calu6 cells harboring KRAS Q61K mutant assessed as reduction in cell viability after 72 hrs by CellTiter-Glo assay; assay type: functional, cell-based; details: Calu-6, 72 h
[4] = Apparent permeability across basolateral to apical side in human Caco2 cells at pH 7.4 by LC/MS/MS analysis; assay type: ADME, cell-based; details: Caco-2, pH 7.4
[5] = molecular target: T1, RAF proto-oncogene serine/threonine-protein kinase (Homo sapiens, UniProt P04049); assay: Inhibition of CRAF in human Calu6 cells assessed as reduction MEK phosphorylation measured after 1 hr by sandwich ELISA; assay type: cell-based
[6] = Drug level in dog hepatocytes treated with RAF709 at 10 uM measured after 3 hrs by LC-MS/MS analysis; assay type: ADME, cell-based, Canis lupus familiaris, Hepatocyte
[7] = Drug level in rat hepatocytes treated with RAF709 at 10 uM measured after 3 hrs by LC-MS/MS analysis; assay type: ADME, cell-based, Hepatocyte
[8] = Drug level in human hepatocytes treated with RAF709 at 10 uM measured after 3 hrs by LC-MS/MS analysis; assay type: ADME, cell-based, Hepatocyte
[9] = molecular target: RAF proto-oncogene serine/threonine-protein kinase (Homo sapiens, UniProt P04049, Y340E/Y341E); assay: Inhibition of CRAF Y340E/Y341E mutant (unknown origin) using human MEK1 K97R mutant as substrate pretreated for 30 mins followed by substrate addition measured after 40 mins by alphascreen assay
[10] = molecular target: T1, RAF proto-oncogene serine/threonine-protein kinase; assay: Activation of CRAF in human Calu6 cells assessed as induction of MEK phosphorylation at 3 uM measured after 1 hr by sandwich ELISA; assay type: cell-based
[11] = Stimulation of BRAF-CRAF dimerization in human HCT116 cells measured after 2 hrs by NanoBit luciferase complementation assay; assay type: cell-based
[12] = molecular target: T1, RAF proto-oncogene serine/threonine-protein kinase; assay: Inhibition of CRAF in human Calu6 cells assessed as reduction MEK phosphorylation up to 24 uM measured after 1 hr by sandwich ELISA; assay type: cell-based
Cytochrome P450 3A4 = Cytochrome P450 3A4 (Homo sapiens, UniProt P08684); assay: Time dependent inhibition of CYP3A4 in human liver microsomes assessed as inactivation rate constant at 10 uM using midazolam as substrate incubated prior to substrate addition and measured after 6 mins in presence of NADPH; assay type: ADME; details: 0.1 h
Outline: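 Human liver microsomes (0.5 mg/mL) preincubated with test compound at 10 µM and 1 mM NADPH in phosphate buffer at 37 °C for 0, 5, 15 and 30 min. Mixture then diluted 20-fold and incubated with midazolam (20 µM) at 37 °C for 6 min to measure residual CYP3A4 activity. kobs taken as the initial rate of decline of activity versus preincubation time.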

[13] = Stability in rat hepatocytes assessed as parent compound remaining at 10 uM measured after 3 hrs by LC-MS/MS analysis; assay type: ADME, cell-based, Hepatocyte
[14] = Drug metabolism in human hepatocytes assessed as amide hydrolysis at 10 uM measured after 3 hrs by LC-MS/MS analysis; assay type: ADME, cell-based, Hepatocyte
[15] = Stability in dog hepatocytes assessed as parent compound remaining at 10 uM measured after 3 hrs by LC-MS/MS analysis; assay type: ADME, cell-based, Canis lupus familiaris, Hepatocyte; details: read-out: Stability
[16] = Stability in human hepatocytes assessed as parent compound remaining at 10 uM measured after 3 hrs by LC-MS/MS analysis; assay type: ADME, cell-based, Hepatocyte; details: read-out: Stability
[17] = Drug metabolism in rat hepatocytes assessed as amide hydrolysis at 10 uM measured after 3 hrs by LC-MS/MS analysis; assay type: ADME, cell-based, Hepatocyte

T1 sequence (P04049 whole entry): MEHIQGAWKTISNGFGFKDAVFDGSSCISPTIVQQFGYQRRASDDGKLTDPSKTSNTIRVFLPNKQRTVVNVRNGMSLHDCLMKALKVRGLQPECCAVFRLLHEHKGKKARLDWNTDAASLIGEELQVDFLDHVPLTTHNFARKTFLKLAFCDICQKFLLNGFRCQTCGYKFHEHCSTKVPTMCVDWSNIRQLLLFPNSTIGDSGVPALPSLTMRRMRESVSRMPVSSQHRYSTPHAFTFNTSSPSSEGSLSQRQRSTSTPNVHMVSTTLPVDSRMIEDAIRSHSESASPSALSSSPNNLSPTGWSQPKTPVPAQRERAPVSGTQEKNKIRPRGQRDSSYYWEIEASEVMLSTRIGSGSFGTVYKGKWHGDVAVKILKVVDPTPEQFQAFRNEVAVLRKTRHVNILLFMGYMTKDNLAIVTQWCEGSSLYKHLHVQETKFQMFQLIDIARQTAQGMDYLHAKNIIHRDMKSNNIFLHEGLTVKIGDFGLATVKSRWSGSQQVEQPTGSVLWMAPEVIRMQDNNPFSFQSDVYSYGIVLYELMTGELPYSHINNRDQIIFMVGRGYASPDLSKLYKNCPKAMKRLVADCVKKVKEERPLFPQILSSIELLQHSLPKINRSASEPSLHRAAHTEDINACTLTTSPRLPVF
Chain of RAF proto-oncogene serine/threonine-protein kinase (Homo sapiens, UniProt P04049, Y340E/Y341E) (P04049 whole entry Y340E/Y341E): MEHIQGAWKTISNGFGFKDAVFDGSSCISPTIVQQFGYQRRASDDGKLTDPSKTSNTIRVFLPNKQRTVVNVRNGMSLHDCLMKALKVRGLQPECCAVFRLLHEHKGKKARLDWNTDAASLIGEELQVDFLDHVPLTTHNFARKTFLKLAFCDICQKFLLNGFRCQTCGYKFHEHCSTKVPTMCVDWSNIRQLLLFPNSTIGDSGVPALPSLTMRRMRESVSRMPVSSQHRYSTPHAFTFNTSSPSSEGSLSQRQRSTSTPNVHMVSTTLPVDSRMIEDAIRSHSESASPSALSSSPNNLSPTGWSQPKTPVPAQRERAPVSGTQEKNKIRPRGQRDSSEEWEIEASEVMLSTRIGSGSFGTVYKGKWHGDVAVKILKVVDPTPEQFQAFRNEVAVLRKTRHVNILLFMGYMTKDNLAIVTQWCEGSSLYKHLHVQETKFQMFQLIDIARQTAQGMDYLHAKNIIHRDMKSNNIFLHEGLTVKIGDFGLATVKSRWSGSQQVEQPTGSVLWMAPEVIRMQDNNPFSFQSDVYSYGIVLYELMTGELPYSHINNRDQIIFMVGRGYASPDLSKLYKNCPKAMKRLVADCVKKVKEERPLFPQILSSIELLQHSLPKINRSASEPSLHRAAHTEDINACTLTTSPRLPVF
Chain of Cytochrome P450 3A4 (P08684 whole entry): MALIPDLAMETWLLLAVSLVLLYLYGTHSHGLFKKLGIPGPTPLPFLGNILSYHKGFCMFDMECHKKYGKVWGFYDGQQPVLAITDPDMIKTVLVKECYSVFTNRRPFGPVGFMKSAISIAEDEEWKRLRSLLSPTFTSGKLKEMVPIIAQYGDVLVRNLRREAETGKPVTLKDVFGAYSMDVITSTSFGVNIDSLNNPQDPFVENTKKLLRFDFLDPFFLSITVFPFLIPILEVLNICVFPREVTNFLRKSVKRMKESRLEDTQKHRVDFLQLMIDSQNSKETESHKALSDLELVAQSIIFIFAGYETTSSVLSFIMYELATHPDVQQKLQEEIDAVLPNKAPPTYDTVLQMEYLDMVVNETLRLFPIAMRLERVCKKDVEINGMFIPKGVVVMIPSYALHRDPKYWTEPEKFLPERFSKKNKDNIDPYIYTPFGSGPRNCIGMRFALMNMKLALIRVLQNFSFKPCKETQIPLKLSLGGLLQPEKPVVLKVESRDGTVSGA

SMILES | Papp A→B [1] | microsomal CLint [2] | solubility thermodynamic [3] | EC50 (Calu-6) | Papp B→A [4] | EC50 [5] | Drug uptake [6] | Drug uptake [7] | Drug uptake [8] | further results
Cc1ncc(NC(=O)c2cccc(C(F)(F)F)c2)cc1-c1cnc(O[C@H]2CCOC[C@H]2F)c(N2CCOCC2)c1 | 16 ×10⁻⁶ cm/s | 65.5 µL/min/mg | 25 µM (≈ 14 µg/mL) | 340 nM | 20 ×10⁻⁶ cm/s | – | – | – | – | –
[2H]C1(Oc2ncc(-c3cc(NC(=O)c4cccc(C(F)(F)F)c4)cnc3C)cc2N2CCOCC2)CCOCC1 | – | 88 µL/min/mg | 104 µM (≈ 56.5 µg/mL) | 400 nM | – | – | – | – | – | –
Cc1ccc(NC(=O)c2ccnc(C(C)(C)C#N)c2)cc1-c1cc(N2CCOCC2)c(=O)n(C)n1 | 6.3 ×10⁻⁶ cm/s | 15.5 µL/min/mg | 33.9 µM (≈ 16 µg/mL) | 1350 nM | 49 ×10⁻⁶ cm/s | 52 nM | – | – | – | –
Cc1ncc(NC(=O)c2cccc(C(F)(F)F)c2)cc1-c1cnc(OC2CCOCC2)c(N(CCO)CCO)c1 | – | – | – | – | – | – | Active | Active | Active | –
Cc1ncc(NC(=O)c2cccc(C(F)(F)F)c2)cc1-c1cc(N2CCOCC2)c(OC2CCOCC2)nn1 | 4.4 ×10⁻⁶ cm/s | 7.7 µL/min/mg | 59.6 µM (≈ 32.4 µg/mL) | 880 nM | 51 ×10⁻⁶ cm/s | 8 nM | – | – | – | –
Cc1ccc(NC(=O)c2cccc(C(F)(F)F)c2)cc1-c1cc(N2CCOCC2)ncn1 | – | 43.3 µL/min/mg | 13 µM (≈ 5.75 µg/mL) | 5280 nM | 41 ×10⁻⁶ cm/s | – | – | – | – | –
Cc1ncc(NC(N)=O)cc1-c1cnc(OC2CCOCC2)c(N2CCOCC2)c1 | – | – | – | – | – | – | Active | Active | Active | –
CC(C)(C)c1nc(-c2cccc(NS(=O)(=O)c3c(F)cccc3F)c2F)c(-c2ccnc(N)n2)s1 [DABRAFENIB] | – | – | – | – | – | – | – | – | – | Activity [10]: Active; EC50 [11]: Not Active; inhibition [12]: inactive
Cc1ncc(NC(=O)c2cccc(C(F)(F)F)c2)cc1-c1c[nH]c(=O)c(N2CCOCC2)c1 | 0.3 ×10⁻⁶ cm/s | 9.4 µL/min/mg | 55 µM (≈ 25.2 µg/mL) | 3910 nM | 43 ×10⁻⁶ cm/s | – | Active | Active | Active | –
Cc1ccc(NC(=O)c2ccnc(C(F)(F)F)c2)cc1-c1cc(NCCO)nc(N2CCOCC2)c1 | 5 ×10⁻⁶ cm/s | 20.5 µL/min/mg | 36.3 µM (≈ 18.2 µg/mL) | 510 nM | 53 ×10⁻⁶ cm/s | 8 nM | – | – | – | IC50 [9]: 0.6 nM; K (Cytochrome P450 3A4): 0.035 min⁻¹

Second part, led by results:

Papp A→B [1] | microsomal CLint [2] | solubility thermodynamic [3] | EC50 (Calu-6) | Papp B→A [4] | EC50 [5] | Drug uptake [6] | Drug uptake [7] | Drug uptake [8] | SMILES | further results
– | – | – | – | – | – | Active | Active | Active | Cc1ncc(N)cc1-c1cnc(OC2CCOCC2)c(N2CCOCC2)c1 | –
– | – | – | – | – | – | Active | Active | Active | Cc1ncc(NC(=O)c2cccc(C(F)(F)F)c2)cc1-c1cnc(OC(CCO)CCO)c(N2CCOCC2)c1 | –
8 ×10⁻⁶ cm/s | 48 µL/min/mg | 2.1 µM (≈ 1.05 µg/mL) | 160 nM | 30 ×10⁻⁶ cm/s | 61 nM | – | – | – | Cc1ccc(NC(=O)c2cccc(C(F)(F)F)c2)cc1-c1cc(N2CCOCC2)nc(NCCO)n1 | IC50 [9]: 0.2 nM
3 ×10⁻⁶ cm/s | 10.4 µL/min/mg | 730 µM (≈ 364 µg/mL) | 6220 nM | 34 ×10⁻⁶ cm/s | 27 nM | – | – | – | Cc1ncc(NC(=O)c2ccnc(C(C)(F)F)c2)cc1-c1cc(NCCO)nc(N2CCOCC2)c1 | IC50 [9]: 0.7 nM; K (Cytochrome P450 3A4): 0.035 min⁻¹
– | 94 µL/min/mg | – | – | – | – | – | – | – | Cc1ncc(NC(=O)c2cccc(C(F)(F)F)c2)cc1-c1cnc(OC2CCOCC2)c(N2CCOCC2)c1 | Stability [13]: 36%; Drug metabolism [14]: < 1%; remaining at 3 h, 10 µM [15]: 74%; remaining at 3 h, 10 µM [16]: 44%; Drug metabolism [17]: 20%
– | 302 µL/min/mg | 43 µM (≈ 24.6 µg/mL) | 1760 nM | – | 21 nM | – | – | – | CO[C@H]1COCC[C@@H]1Oc1ncc(-c2cc(NC(=O)c3cccc(C(F)(F)F)c3)cnc2C)cc1N1CCOCC1 | IC50 [9]: 1.7 nM
